Results on 17 compounds are retold here after ChEMBL document CHEMBL1914330 (Eur J Med Chem, 2011).

For assay [1], the system named is L1210. Kind of assay: Antiproliferative activity against mouse L1210 cells after 2 days by coulter counter analysis. Type of assay: functional, cell-based. The settings on record: L1210, 48 h. Put shortly: (§1)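 Cells suspended at 300,000–500,000 cells/mL and mixed 1:1 with diluted compound. Incubated at 37 °C for two days, then counted with a Coulter counter. IC50 is the concentration inhibiting proliferation by 50%, as mean ± SE from dose-response curves of at least three independent experiments.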

Assay [2] has as its system FM3A. Nature of the assay: Antiproliferative activity against mouse FM3A cells after 2 days by coulter counter analysis. It is filed as functional, cell-based. The settings on record: 48 h.
The subject of assay [3] is MOLT-4. Kind of assay: Antiproliferative activity against human MOLT4 cells after 2 days by coulter counter analysis. It is filed as functional, cell-based. The settings on record: MOLT-4, 48 h.
Assay [4] concerns HeLa. Nature of the assay: Antiproliferative activity against human HeLa cells after 2 days by coulter counter analysis. The settings on record: 48 h. Type of assay: functional, cell-based. Put shortly: as §1
The subject of assay [5] is CCRF-CEM. Kind of assay: Antiproliferative activity against human CEM cells after 2 days by coulter counter analysis. The settings on record: 48 h. It is filed as functional, cell-based. Put shortly: as §1
The species entered for assay [6] is Bos taurus. Kind of assay: Inhibition of bovine brain tubulin polymerization at 20 uM after 20 mins by turbidimetry. Put shortly: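 Purified bovine brain tubulin at 10 µM was preincubated with compound in glutamate buffer at 30 °C, then cooled to 0 °C and GTP added. Samples were warmed to 30 °C in a recording spectrophotometer and assembly followed by turbidity.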

The subject of assay [7] is CCRF-CEM. Nature of the assay: Antiproliferative activity against human CEM cells after 72 hrs by MTT assay. Type of assay: functional, cell-based. An outline of the steps:
(§2)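 Cells seeded at 8 × 10³ per well in complete medium and exposed to a range of compound concentrations at 37 °C for 72 h. Viability read by MTT test. IC50 taken as the concentration inhibiting proliferation by 50%.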
Background: Tetrazolium assays rely on reduction of a dye to a coloured formazan, in cell work by metabolically active cells.

Assay [8] is described as follows: Antiproliferative activity against human vinblastine-resistant CEM/VBL100 cells after 72 hrs by MTT assay. Type of assay: functional, cell-based. The settings on record: CEM/VBL100, 72 h. An outline of the steps: as §2
Assay [9] can be described thus: Antiproliferative activity against human taxol-resistant A549-T12 cells after 72 hrs by MTT assay. It is filed as functional, cell-based. The settings on record: A549, 72 h. Put shortly:
as §2

Molecules are shown by their SMILES. Active and inactive are the calls of the source. The rule behind the calls is not given here.

One may read the IC50 as the midpoint of a concentration-inhibition curve. As to `Nc1nc(N2CCCC2)sc1C(=O)c1ccc(Cl)cc1`, the 50% inhibitory concentration (IC50) in assay [1], in [2], in [3], in assay [4] and in assay [5] was above 200 µM each time.

For `COc1cc(C(=O)c2sc(N3CCOCC3)nc2N)cc(OC)c1OC`, the IC50 was found to be 38 µM in assay [1]; 24 µM in [2]; 22 µM in assay [3]; 8.8 µM in assay [4]; 25 µM in assay [5]. Moreover, the inhibition result in [6] is “inactive”.

In the case of `Nc1nc(N2CCCC2)sc1C(=O)c1ccc(Br)cc1`, the IC50 in [1], in assay [2], in [3], in assay [4] and in assay [5] was above 200 µM in each case.

`Nc1nc(N2CCCC2)sc1C(=O)c1ccccc1`: the IC50 in assay [1], in [2], in assay [3], in assay [4] and in [5] was above 200 µM each time.

With `COc1cc(C(=O)c2sc(N3CCCCC3)nc2N)cc(OC)c1OC`, the concentration for half-maximal inhibition (IC50) in [1] came to 43 µM; in [2], 39 µM; in [3], 16 µM; in assay [4], 11 µM; in assay [5], 22 µM. The inhibition result in assay [6] is “inactive”.

Take `COc1cccc(C(=O)c2sc(N3CCCC3)nc2N)c1`: the 50% inhibitory concentration (IC50) in assay [1], in [2], in [3], in assay [4] and in [5] was above 200 µM in each case.

Turning to `COc1ccc(C(=O)c2sc(N3CCCC3)nc2N)cc1`, the IC50 in assay [1], in assay [2], in assay [3], in assay [4] and in assay [5] was above 200 µM throughout.

`COc1ccc(C(=O)c2sc(N3CCCC3)nc2N)cc1OC`: the IC50 in assay [1] was determined as 60 µM; in [2], 112 µM; in assay [3], 31 µM; in assay [4], 36 µM; in assay [5], 19 µM.

As for `COc1ccc(/C=C\c2cc(OC)c(OC)c(OC)c2)cc1O` [COMBRETASTATIN A4], the concentration for half-maximal inhibition (IC50) in assay [1] came to 0.003 µM; in assay [4] it was 0.002 µM; in assay [5], 0.002 µM.

`CC[C@]1(O)C[C@@H]2CN(CCc3c([nH]c4ccccc34)[C@@](C(=O)OC)(c3cc4c(cc3OC)N(C)[C@H]3[C@@](O)(C(=O)OC)[C@H](OC(C)=O)[C@]5(CC)C=CCN6CC[C@]43[C@@H]65)C2)C1` [VINBLASTINE]: the concentration for half-maximal inhibition (IC50) in [7] stood at 0.004 µM; in assay [8], 0.23 µM.

For the compound `COc1cc(C(=O)c2sc(N)nc2N)cc(OC)c1OC`, the 50% inhibitory concentration (IC50) was determined as 48 µM in [1], 63 µM in assay [2], 31 µM in [4] and 42 µM in assay [5]. Also, in assay [6], the inhibition result is “inactive”.

As to `CCN(CC)c1nc(N)c(C(=O)c2cc(OC)c(OC)c(OC)c2)s1`, the concentration for half-maximal inhibition (IC50) in assay [1] was 62 µM; in assay [2] it was 115 µM; in [4] it was 38 µM; in assay [5], 78 µM. In addition, the inhibition result in assay [6] is “inactive”.

As for `COc1cc(C(=O)c2sc(N(C)C)nc2N)cc(OC)c1OC`, the half-inhibitory concentration (IC50) in assay [1] came out at 11 µM; in assay [2], 12 µM; in assay [4], 8.2 µM; in assay [5], 11 µM. The inhibition result in assay [6] was “inactive”.

As for `CCCCN(C)c1nc(N)c(C(=O)c2cc(OC)c(OC)c(OC)c2)s1`, the IC50 was determined as 53 µM in [1]; 47 µM in assay [2]; 32 µM in [3]; 31 µM in assay [4]; 42 µM in assay [5].

For the compound `COc1ccccc1C(=O)c1sc(N2CCCC2)nc1N`, the IC50 in [1] was above 200 µM; in assay [2], above 200 µM; in assay [3], above 200 µM; in [4], 185 µM; in assay [5] it was 171 µM.

Regarding `COc1cc(C(=O)c2sc(N(C)Cc3ccccc3)nc2N)cc(OC)c1OC`, the 50% inhibitory concentration (IC50) in [1], in assay [2], in assay [3], in assay [4] and in assay [5] was above 200 µM each time.

Turning to `CC(=O)O[C@H]1C(=O)[C@@]2(C)[C@H]([C@H](OC(=O)c3ccccc3)[C@]3(O)C[C@H](OC(=O)[C@H](O)[C@@H](NC(=O)c4ccccc4)c4ccccc4)C(C)=C1C3(C)C)[C@]1(OC(C)=O)CO[C@@H]1C[C@@H]2O` [PACLITAXEL], in assay [9], the IC50 worked out at 0.075 µM. In other words, the double-digit nanomolar range.
